{"data": "Published values from different studies", "target": "Ephrin type-A receptor 8 (EPHA8, Homo sapiens, UniProt P29322)", "Residues used in one study (P29322 28-1005)": "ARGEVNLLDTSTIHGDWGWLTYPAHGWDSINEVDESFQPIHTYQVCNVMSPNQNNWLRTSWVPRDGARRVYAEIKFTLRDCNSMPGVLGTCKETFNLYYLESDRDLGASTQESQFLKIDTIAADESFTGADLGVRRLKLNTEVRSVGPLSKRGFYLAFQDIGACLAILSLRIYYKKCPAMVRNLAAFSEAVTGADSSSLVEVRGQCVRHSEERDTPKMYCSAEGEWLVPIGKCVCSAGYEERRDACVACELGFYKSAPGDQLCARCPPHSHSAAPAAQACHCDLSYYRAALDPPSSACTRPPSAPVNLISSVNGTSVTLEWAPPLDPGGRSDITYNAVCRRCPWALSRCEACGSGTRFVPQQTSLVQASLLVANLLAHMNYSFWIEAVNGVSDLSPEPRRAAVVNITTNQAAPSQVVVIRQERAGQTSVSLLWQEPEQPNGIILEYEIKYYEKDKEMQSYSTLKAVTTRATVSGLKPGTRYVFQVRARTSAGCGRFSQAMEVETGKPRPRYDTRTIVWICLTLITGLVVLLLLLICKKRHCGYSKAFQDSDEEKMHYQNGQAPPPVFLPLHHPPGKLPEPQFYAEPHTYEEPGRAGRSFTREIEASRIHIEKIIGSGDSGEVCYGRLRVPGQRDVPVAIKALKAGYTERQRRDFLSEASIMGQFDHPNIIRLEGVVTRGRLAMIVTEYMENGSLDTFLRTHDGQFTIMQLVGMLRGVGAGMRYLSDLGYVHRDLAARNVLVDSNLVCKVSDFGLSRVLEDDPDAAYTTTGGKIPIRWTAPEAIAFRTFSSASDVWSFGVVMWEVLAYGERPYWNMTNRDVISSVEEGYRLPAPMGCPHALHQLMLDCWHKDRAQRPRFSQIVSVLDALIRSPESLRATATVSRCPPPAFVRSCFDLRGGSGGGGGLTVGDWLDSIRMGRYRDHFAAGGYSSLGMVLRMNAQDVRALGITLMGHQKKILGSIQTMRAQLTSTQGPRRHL", "note": "Compare with care: the assays were run in different laboratories."}
{"SMILES": "C[C@@H](c1ccc(-n2cnc3c(N)ncnc32)cc1)N1CCc2nn(C)c(Cc3ccccc3)c2C1=O", "observed": "binding", "method": "competition with immobilised ligand", "concentration": "0.1 µM", "remaining binding [%]": 63}
{"SMILES": "O=C(NCC1CCOCC1)c1n[nH]cc1NC(=O)c1c(F)cccc1F", "observed": "binding", "method": "competition with immobilised ligand", "concentration": "1 µM", "remaining binding [%]": 100}
{"SMILES": "CCOC(=O)c1cc2cc(-c3cc(C(=O)NCc4ccc(C(=O)O)cc4)nn3C)ccc2[nH]1", "observed": "cell-free assay", "method": "competition with immobilised ligand", "concentration": "0.1 µM", "remaining binding [%]": 100}
{"SMILES": "FC(F)(F)Oc1cccc(-c2cnc3ccc(-c4ccncc4)nn23)c1", "observed": "cell-free assay", "method": "competition with immobilised ligand", "concentration": "5 µM", "remaining binding [%]": 91}
{"SMILES": "CCOCCn1cc(C(=O)Nc2ccc(-n3nc(-c4cccnc4)cc3C(F)(F)F)cn2)ccc1=O", "observed": "cell-free assay", "method": "competition with immobilised ligand", "concentration": "1 µM", "remaining binding [%]": 84}
{"SMILES": "COc1cnc(Nc2cccc(S(N)(=O)=O)c2)nc1N1CCN(c2ccccc2)CC1", "observed": "binding", "method": "competition with immobilised ligand", "concentration": "1 µM", "remaining binding [%]": 96}
{"SMILES": "Cc1cnc(Nc2ccc(C(=O)N3CCC(N4CCCC4)CC3)cc2)nc1-c1cc2ccccc2s1", "observed": "binding", "method": "competition with immobilised ligand", "concentration": "1 µM", "remaining binding [%]": 100}
{"SMILES": "CCN1CCN(Cc2ccc(C(=O)Nc3ccc(C)c(Oc4ccc5c(c4)CC(=O)N5)c3)cc2C(F)(F)F)CC1", "observed": "binding", "method": "competition with immobilised ligand", "concentration": "1 µM", "remaining binding [%]": 82}
{"SMILES": "O=C(NCCCN1CCOCC1)c1ccc(Nc2ncc(Cl)c(-c3ccc(Cl)s3)n2)cc1", "observed": "binding", "method": "competition with immobilised ligand", "concentration": "1 µM", "remaining binding [%]": 95}
{"SMILES": "c1cncc(-c2cccc(Nc3nccc(NC4CCCCC4)n3)c2)c1", "observed": "binding", "method": "competition with immobilised ligand", "concentration": "10 µM", "remaining binding [%]": 100}
{"SMILES": "CN(C)c1nccc(-c2cnn3ncccc23)n1", "observed": "binding", "concentration": "1 µM", "remaining binding [%]": 100}
{"SMILES": "C[C@H](c1ccnc(Nc2nc3ccc(-c4cc(N(C)C)ncn4)cc3[nH]2)c1)N1CCN(C(=O)CC(F)(F)F)CC1", "observed": "cell-free assay", "method": "competition with immobilised ligand", "concentration": "0.1 µM", "remaining binding [%]": 100}
{"SMILES": "Cc1cnn2ncc(-c3ccnc(N(C)C)n3)c2c1", "observed": "binding", "concentration": "1 µM", "remaining binding [%]": 99}
{"SMILES": "Cc1nc(C2CCN(C(=O)c3ccc(OC(F)(F)F)cc3N)CC2)c2ncc(N3CCN(C)CC3)cc2n1", "observed": "cell-free assay", "method": "competition with immobilised ligand", "concentration": "1 µM", "remaining binding [%]": 98}
{"SMILES": "F[C@@H]1CCN(c2nccc(-c3cnn4ncccc34)n2)C1", "observed": "binding", "concentration": "1 µM", "remaining binding [%]": 92}
{"SMILES": "CC(=O)C1=C(C)N(c2cccc(C(F)(F)F)c2)C(=O)N[C@@H]1c1ccc(C#N)nc1", "observed": "cell-free assay", "method": "competition with immobilised ligand", "concentration": "1 µM", "remaining binding [%]": 100}
{"SMILES": "CN(C)c1nccc(-c2cnc3ncccn23)n1", "observed": "binding", "concentration": "1 µM", "remaining binding [%]": 79}
{"SMILES": "O=C(NCCCN1CCOCC1)c1ccc(Nc2nccc(-c3cc4ccccc4s3)n2)cc1", "observed": "binding", "method": "competition with immobilised ligand", "concentration": "1 µM", "remaining binding [%]": 96}
{"SMILES": "Cc1noc([C@H]2C[C@@H](c3ccc(C(F)(F)F)cc3)CN(C(=O)N3CCS(=O)(=O)C3)C2)n1", "observed": "cell-free assay", "method": "competition with immobilised ligand", "concentration": "1 µM", "remaining binding [%]": 100}
{"SMILES": "CN(CCCC(F)(F)F)c1nccc(-c2cnn3ncccc23)n1", "observed": "binding", "concentration": "1 µM", "remaining binding [%]": 93}
